Data from ChEMBL document CHEMBL4261487, “Small structural changes of the imidazopyridine diacylglycerol acyltransferase 2 (DGAT2) inhibitors produce an improved safety profile” (Medchemcomm, 2017).
pIC50: −log10 of the molar value.

Legend:
UGT = assay: Drug metabolism in human liver microsomes assessed as UGT-mediated glucuronidation by measuring clearance rate; format: ADME; conditions: liver microsomes, read-out: CLH
Rattus norvegicus [1] = assay: Unbound Cmax in Wistar Han IGS rat at 100 mg/kg, po qd administered for 14 days; format: ADME, organism-based; conditions: in vivo, 336 h
In short: (§1)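 Wistar Han rats were dosed orally once daily for 14 days (exploratory, 5/sex/dose) or 1 month (toxicity, 10/sex/dose). Toxicokinetic satellite animals (3–4/sex/dose) were used, and steady-state systemic exposure is given as the mean of male and female values combined.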

Canis familiaris [2] = assay: Unbound AUC in beagle dog at 10 mg/kg, po qd administered for 1 month; format: ADME, organism-based, Canis lupus familiaris; conditions: in vivo
In short: (§2)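 Beagle dogs were dosed orally once daily in a 14-day exploratory study or 1-month toxicity studies. Steady-state systemic exposure over the 24 h dosing interval is reported as the mean of male and female values combined.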

Canis familiaris [3] = assay: Toxicity in telemetered beagle dog assessed as foamy white salivation at 75 mg/kg administered via oral gavage measured within 4 hrs of dosing; format: organism-based, Canis lupus familiaris; conditions: in vivo
Canis familiaris [4] = assay: Toxicity in telemetered beagle dog assessed as foamy salivation at 20 mg/kg, iv administered as single bolus dose over 2 mins; format: organism-based, Canis lupus familiaris; conditions: in vivo
Canis familiaris [5] = assay: Toxicity in beagle dog assessed as body weight gain at 100 mg/kg, po qd administered starting on day 11 post 150 mg/kg dosing period and continuing for 20 days; format: organism-based, Canis lupus familiaris; conditions: in vivo, 480 h
CYP3A4 = CYP3A4 (Homo sapiens, UniProt P08684); assay: Drug metabolism in human liver microsomes assessed as CYP3A4-mediated oxidative metabolism by measuring clearance rate; format: ADME; conditions: liver microsomes, read-out: CLH
Canis familiaris [6] = assay: In vivo inhibition of DGAT2 in beagle dog assessed as coverage of in vitro IC50 for dog DGAT2 at 5 mg/kg, po qd administered for 1 month; format: functional, Canis lupus familiaris; design: scale not given: the % may be the effect or the level left
In short: (§3)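 Beagle dogs, once-daily oral dosing for 14 days or 1 month; systemic exposure with sexes combined; coverage is the average % above dog DGAT2 IC50 at steady state over the 24 h dosing interval.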

Canis familiaris [7] = assay: Unbound Cmax in beagle dog at 10 mg/kg, po qd administered for 1 month; format: ADME, organism-based, Canis lupus familiaris; conditions: in vivo; in short: as §2
Rattus norvegicus [8] = assay: Unbound Cmax in Wistar Han IGS rat at 300 mg/kg, po qd administered for 1 month; format: ADME, organism-based; conditions: in vivo; in short: as §1
Canis familiaris [9] = assay: Toxicity in beagle dog assessed as body weight gain at 150 mg/kg, po qd administered for 10 days; format: organism-based, Canis lupus familiaris; conditions: in vivo, 240 h
Rattus norvegicus [10] = assay: In vivo inhibition of DGAT2 in Wistar Han IGS rat assessed as coverage of in vitro IC50 for rat DGAT2 at 100 mg/kg, po qd administered for 14 days; format: functional; design: scale not given: the % may be the effect or the level left
In short: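 Wistar Han rats, once-daily oral dosing for 14 days (exploratory, 5/sex/dose) or 1 month (10/sex/dose); toxicokinetics in 3–4/sex/dose with sexes combined; coverage is the average % above rat DGAT2 IC50 at steady state over the 24 h dosing interval.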

Canis familiaris [11] = assay: Toxicity in telemetered beagle dog assessed as change in left ventricular parameters and activity level at 5 mg/kg administered via oral gavage measured over 24 hrs; format: organism-based, Canis lupus familiaris; conditions: in vivo
Rattus norvegicus [12] = assay: Toxicity in Wistar Han IGS rat at 10 mg/kg, po qd administered for 14 days; format: organism-based; conditions: in vivo, 336 h
In short: (§4)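 Wistar Han rats, daily oral dosing for 14 days (5/sex/dose) or 1 month (10/sex/dose); microscopic findings reported as incidence by sex, plus organ weights.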

Canis familiaris [13] = assay: Unbound AUC in beagle dog at 5 mg/kg, po qd administered for 1 month; format: ADME, organism-based, Canis lupus familiaris; conditions: in vivo; in short: as §2
[14] = Toxicity in po dosed beagle dog administered as qd for 14 days; format: organism-based, Canis lupus familiaris; conditions: in vivo
Canis familiaris [15] = assay: Unbound Cmax in telemetered beagle dog at 75 mg/kg administered via oral gavage measured over 24 hrs; format: ADME, organism-based, Canis lupus familiaris; conditions: in vivo
In short: (§5)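 Telemetered Beagle dogs given oral doses, with blood pressure and heart rate monitored after dosing alongside plasma exposure.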

Rattus norvegicus [16] = assay: Toxicity in Wistar Han IGS rat at 100 mg/kg, po qd administered for 14 days; format: organism-based; conditions: in vivo, 336 h; in short: as §4
Canis familiaris [17] = assay: Toxicity in telemetered beagle dog assessed as increase in systolic pressure at 75 mg/kg administered via oral gavage measured over 24 hrs; format: organism-based, Canis lupus familiaris; conditions: in vivo
Canis familiaris [18] = assay: In vivo inhibition of DGAT2 in beagle dog assessed as coverage of in vitro IC50 for dog DGAT2 at 300 mg/kg, po qd administered for 14 days; format: functional, Canis lupus familiaris; design: scale not given: the % may be the effect or the level left; in short: as §3
Canis familiaris [19] = assay: Toxicity in telemetered beagle dog assessed as increase in diastolic pressure at 75 mg/kg administered via oral gavage measured over 24 hrs; format: organism-based, Canis lupus familiaris; conditions: in vivo
Canis familiaris [20] = assay: In vivo inhibition of DGAT2 in beagle dog assessed as coverage of in vitro IC50 for dog DGAT2 at 10 mg/kg, po qd administered for 1 month; format: functional, Canis lupus familiaris; design: scale not given: the % may be the effect or the level left; in short: as §3
Canis familiaris [21] = assay: Unbound Cmax in telemetered beagle dog at 25 mg/kg administered via oral gavage measured over 24 hrs; format: ADME, organism-based, Canis lupus familiaris; conditions: in vivo; in short: as §5
Canis familiaris [22] = assay: Toxicity in telemetered beagle dog assessed as increase in heart rate at 25 mg/kg administered via oral gavage measured over 24 hrs; format: organism-based, Canis lupus familiaris; conditions: in vivo
Canis familiaris [23] = assay: Toxicity in telemetered beagle dog assessed as increase in heart rate at 50 mg/kg administered via oral gavage measured up to 9 hrs of post dosing; format: organism-based, Canis lupus familiaris; conditions: in vivo
Canis familiaris [24] = assay: Toxicity in telemetered beagle dog assessed as increase in diastolic pressure at 50 mg/kg administered via oral gavage measured during 4 hrs of post dosing; format: organism-based, Canis lupus familiaris; conditions: in vivo
[25] = Apparent intrinsic clearance in dog hepatocytes assessed per million cells; format: ADME, cell-based, Canis lupus familiaris, Hepatocyte
Rattus norvegicus [26] = assay: In vivo DGAT2 inhibition in po dosed sucrose-fed rat assessed as decrease in plasma triglyceride levels after 2 hrs; format: functional, organism-based
In short: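 Rats fed a high-sucrose diet, single oral dose of test article or vehicle; plasma TG measured in tail-vein blood 2 h post dose; n = 7–8 per group; results as percent change from vehicle group, one-way ANOVA with Dunnett's test.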

[27] = Drug metabolism in human liver microsomes assessed as fraction of UGT-mediated glucuronidation preincubated for 5 mins followed by addition of NADPH regenerating system and measured after 2.5 to 60 mins; format: ADME
In short: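 Fractions of metabolism attributed to CYP oxidation and UGT glucuronidation were derived from human liver microsomal incubations. For the glucuronidation arm, microsomes were supplemented with the UGT cofactor UDP-glucuronic acid.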

[28] = Fraction unbound in rat plasma; format: ADME, cell-free
Canis familiaris [29] = assay: Toxicity in telemetered beagle dog assessed as emesis at 5 to 50 mg/kg administered via oral gavage measured within 4 hrs of dosing; format: organism-based, Canis lupus familiaris; conditions: in vivo
Canis familiaris [30] = assay: Unbound AUC in beagle dog at 30 mg/kg, po qd administered for 1 month; format: ADME, organism-based, Canis lupus familiaris; conditions: in vivo; in short: as §2
[31] = biological target: T1, Diacylglycerol O-acyltransferase 2 (Homo sapiens, UniProt Q96PD7); assay: Inhibition of human DGAT2
T1 sequence (Q96PD7 whole entry): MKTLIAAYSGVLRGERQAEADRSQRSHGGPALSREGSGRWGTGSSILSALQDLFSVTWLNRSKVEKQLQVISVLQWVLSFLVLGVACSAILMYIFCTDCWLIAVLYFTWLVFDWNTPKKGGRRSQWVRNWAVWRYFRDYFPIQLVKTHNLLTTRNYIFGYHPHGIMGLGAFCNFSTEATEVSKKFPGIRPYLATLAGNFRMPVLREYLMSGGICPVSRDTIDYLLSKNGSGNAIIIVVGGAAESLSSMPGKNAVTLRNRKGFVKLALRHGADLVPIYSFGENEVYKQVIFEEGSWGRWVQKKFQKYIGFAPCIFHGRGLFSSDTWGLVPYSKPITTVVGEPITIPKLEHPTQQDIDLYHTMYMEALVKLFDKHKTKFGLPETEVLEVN
In short: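 IC50 against human DGAT2 in an enzymatic assay, reported as the geometric mean of at least three replicates with SEM.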

Sequence of CYP3A4 (P08684 whole entry): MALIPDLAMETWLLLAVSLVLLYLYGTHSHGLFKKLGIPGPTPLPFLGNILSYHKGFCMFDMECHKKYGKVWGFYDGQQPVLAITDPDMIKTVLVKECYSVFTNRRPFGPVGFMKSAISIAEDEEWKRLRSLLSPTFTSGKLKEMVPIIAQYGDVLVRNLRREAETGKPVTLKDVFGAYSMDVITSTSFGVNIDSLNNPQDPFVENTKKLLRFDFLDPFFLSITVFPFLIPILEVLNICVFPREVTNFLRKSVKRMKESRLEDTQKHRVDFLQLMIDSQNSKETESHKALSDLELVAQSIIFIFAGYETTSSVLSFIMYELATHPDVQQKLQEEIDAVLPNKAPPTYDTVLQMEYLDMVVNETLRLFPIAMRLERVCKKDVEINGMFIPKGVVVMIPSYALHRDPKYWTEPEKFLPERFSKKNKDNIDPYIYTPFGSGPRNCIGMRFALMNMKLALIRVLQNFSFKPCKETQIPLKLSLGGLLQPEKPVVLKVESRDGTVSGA

## CS(=O)(=O)O.O=C([C@@H]1CCCN(c2ccc3nc(C4(n5cc(Cl)cn5)CC4)[nH]c3n2)C1)N1CCCC1
UGT
  microsomal CLint: < 1.9 µL/min/mg
Rattus norvegicus [1]
  fCmax: 4.65 µM
Canis familiaris [2]
  fAUC: 5280 ng·h/mL
Canis familiaris [3]
  Activity: Toxic
Canis familiaris [4]
  Activity: Non-Toxic
Canis familiaris [5]
  Activity: Non-Toxic
CYP3A4
  microsomal CLint: 23.7 µL/min/mg
Canis familiaris [6]
  Activity: 87%
Canis familiaris [7]
  fCmax: 2030 nM
Rattus norvegicus [8]
  fCmax: 13.9 µM
Canis familiaris [9]
  Activity: Toxic
Rattus norvegicus [10]
  Activity: 98%
Canis familiaris [11]
  Activity: Non-Toxic
Rattus norvegicus [12]
  Activity: Non-Toxic
Canis familiaris [13]
  fAUC: 1120 ng·h/mL
[14]
  MTD at 336 h: 75 mg/kg/day
Canis familiaris [15]
  fCmax: 7.51 µM
Rattus norvegicus [16]
  Activity: Non-Toxic
Canis familiaris [17]
  Activity: 5 mmHg
Canis familiaris [18]
  Activity: >99%
Canis familiaris [19]
  Activity: 6 mmHg
Canis familiaris [20]
  Activity: 97%
Canis familiaris [21]
  fCmax: 4.06 µM
Canis familiaris [22]
  Activity: 6 to 20 bpm

## C[C@@H](c1nc2ccc(N3CCC[C@@H](C(=O)N4CCCC4)C3)nc2[nH]1)n1cc(Cl)cn1
UGT
  microsomal CLint: 10.8 µL/min/mg
Canis familiaris [2]
  fAUC: 2680 ng·h/mL
CYP3A4
  microsomal CLint: 27.5 µL/min/mg
Canis familiaris [7]
  fCmax: 1270 nM
Canis familiaris [23]
  Activity: 15 bpm
Canis familiaris [24]
  Activity: 6 mmHg
[25]
  CLH(app): 8.4 µL/min
Rattus norvegicus [26]
  inhibition: Dose-dependent effect
[27]
  Ratio: 0.39
[28]
  fraction unbound: 0.14
Canis familiaris [29]
  Activity: Toxic
Canis familiaris [30]
  fAUC: 9530 ng·h/mL
[31]
  pIC50: 7.70
Canis familiaris [20]
  Activity: 86%
Canis familiaris [21]
  fCmax: 2.14 µM
